# Source: PubChem BioAssay
# The list is not random: actives were taken first. Their share in the collection is about 5.4%.
# E coli WT exp = growth inhibitors of wild-type E. coli, primary screen, strain BW25113, expanded library, OD600; OD600 absorbance; growth inhibition, % at 100 µM; hit rate 0.15% among 98,000;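 active means growth inhibition above about 50% at one test dose, limit read from the data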;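 further: growth measured after 20 h incubation at 37 °C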
# tolC growth inh = growth inhibitors of E. coli tolC mutant, primary screen, strain BW25113 ΔtolC::kan, 384-well; OD615; growth inhibition, % at 10 µM (by protocol); hit rate 2.2% among 65,000;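 active means growth inhibition at or above a cutoff equal to the mean over every tested compound plus 3 SD, cut at about 60% in these data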;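 further: growth measured after 20 h incubation at 37 °C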
#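 Doses: one dose of 10 µM final / Material: E. coli BW25113 ΔtolC::kan, tolC deletion mutant strain / Buffer or medium: LB with kanamycin 50 µg/mL / Evaluation: percent growth inhibition / Detection: optical density read at 615 nm / Incubation: 37 °C, 20 h exposure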
# PostGolgi ctrl = growth inhibition of yeast control strain, primary screen, counter-screen for post-Golgi transport modulator project; hit rate 5% among 98,000; efflux-deficient yeast background strain, growth absorbance A615, 16 h; AID 738, 2007; inhibition, % at 10 µM
# PLAP activator = PLAP enzyme activators, biochemical, luminescence, HTS | activation fold at 20 µM | hit rate 1.2% among 96,000 | purified PLAP enzyme, luminescent substrate read-out; stronger effect = higher value | Alkaline phosphatase, placental type (Homo sapiens), P05187; in the data active means activation fold above about 2
# PostGolgi yeast = phenotypic screen on post-Golgi transport, primary screen. post-Golgi transport phenotypic cell assay. inhibition, % at 10 µM. hit rate 0.9% among 98,000;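 further: yeast cells grown in 1536-well plates; yeast grown about 18 h at 30C before absorbance read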
# HePTP inh = inhibitors of human HePTP phosphatase, primary screen, biochemical, absorbance, leukemia target. hit rate 0.64% among 110,000. AID 521, 2006. recombinant HePTP phosphatase activity, OD absorbance. Tyrosine-protein phosphatase non-receptor type 7 (Homo sapiens), P35236. inhibition, % at 20 µM; in the data active means inhibition above about 50%;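 further: plate controls were vehicle for no effect and reference inhibitor for full effect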
# Target sequence (P35236 whole entry, looked up): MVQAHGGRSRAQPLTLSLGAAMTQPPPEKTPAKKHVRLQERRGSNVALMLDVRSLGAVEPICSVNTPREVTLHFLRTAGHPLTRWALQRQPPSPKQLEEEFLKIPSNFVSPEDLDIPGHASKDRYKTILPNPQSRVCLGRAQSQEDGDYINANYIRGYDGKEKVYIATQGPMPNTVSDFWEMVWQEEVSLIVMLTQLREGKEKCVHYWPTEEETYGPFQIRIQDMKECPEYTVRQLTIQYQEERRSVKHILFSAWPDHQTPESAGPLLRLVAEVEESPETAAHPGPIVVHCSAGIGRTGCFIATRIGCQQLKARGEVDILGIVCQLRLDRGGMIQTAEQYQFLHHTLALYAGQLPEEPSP
# An asterisk follows results filed as active; nt = no result given. Unless noted, no stated cut-off is given here; in the data, active means inhibition above about 30%; inactive means the rest.
SMILES,E coli WT exp,tolC growth inh,PostGolgi ctrl,PLAP activator,PostGolgi yeast,HePTP inh
CCCc1nc2oc3cc(OC)ccc3c(=O)c2c(=O)n1Cc1ccco1,-10,61*,-3,1.1,-1,10
CCn1c(N)c(C(=O)NCC2CCCO2)sc1=S (stereo not drawn),-2,-9,10,1,4,15
Cc1ccccc1NC(=O)CCC(=O)N/N=C/c1cccnc1,nt,nt,nt,nt,nt,6
Cc1cc(C(=O)CSc2n[nH]c(N)n2)c(C)n1-c1cc(F)ccc1F,2,17,1,2.4*,2,11
O=C1NC(=S)N/C1=C/c1ccc(-c2ccc(F)c(Cl)c2)o1,nt,nt,nt,nt,nt,4
CCN(CC)c1ncn(Cc2c(Cl)cccc2Cl)c2ncnc1-2,-5,nt,34*,0.9,-36,nt
CCCCCCCCNc1ncnc2ccccc12,43,nt,9,10,44*,nt
CCCC(=O)Nc1nc2n(n1)C(c1ccccc1)CC(=O)N2 (stereo not drawn),-2,nt,1,1.1,-6,nt
c1ccc2c(c1)ncn2CCCOc1ccc2c(c1)CCC2,10,nt,34*,1.3,-1,nt
CCOC(=O)Cc1c(C)nc2cc(-c3ccc(Cl)cc3)[nH]n2c1=O,-13,-3,1,0.9,-1,10
Cc1cc(C)c(C)c(OCCCCn2cnc3ccccc3c2=O)c1,0,nt,37*,1,-6,nt
O=C(NCCSCc1ccc(Cl)cc1Cl)c1ccc(CN2CCOCC2)cc1,14,nt,31*,1.6,76*,nt
O=C(Nc1cccc2ccccc12)c1ccc(Br)o1,-2,15,1,0.8,-11,9
Cc1[nH]nc(N=CC2=C(O)CC(c3ccco3)CC2=O)c1-c1ccc(Cl)cc1 (stereo not drawn),-7,nt,22,1.1,2,nt
Cc1cccc(-n2ncc3c(N4CCC(C)CC4)ncnc32)c1,-2,94*,45*,1.6,44*,5
COC(CNC(=O)c1cccc2c1C(=O)N(Cc1cccnc1)C2)OC,3,nt,-14,0.9,2,nt
CCCC(c1nnnn1Cc1ccc(OC)cc1)N1CCC(C(N)=O)CC1 (stereo not drawn),2,-14,9,1.8,7,2
Nc1nc(NCc2ccco2)nn1-c1ccccc1,nt,-1,nt,0.9,nt,11
CCOc1cc(N2CCOCC2)c(OCC)cc1NC(=O)CN1C(=O)NC2(CCc3ccccc32)C1=O (stereo not drawn),9,nt,4,1.5,0,nt
Cn1c(=O)c2c(nc(SCC(=O)NCC3CCCO3)n2C)n(C)c1=O (stereo not drawn),5,-9,9,1,1,7
O=C(Nc1ccccc1)c1ccc2c(c1)OCCO2,13,nt,2,1,1,nt
COc1ccc2[nH]c(C)c(CCN(Cc3cccs3)C(=S)Nc3ccccc3)c2c1,-21,nt,29,1.2,10,nt
CC(C)(C)NC(=O)C1CN(S(=O)(=O)c2ccccc2)CCN1S(=O)(=O)c1ccccc1 (stereo not drawn),24,16,2,1.1,-3,-2
COc1cc(-c2nnc(SC(C)C(=O)Nc3c(C)n(C)n(-c4ccccc4)c3=O)o2)cc(OC)c1OC (stereo not drawn),-5,nt,-6,2*,13,nt
Cc1ccc(-c2nc3ccccc3s2)cc1S(=O)(=O)N1CCOCC1,-2,nt,34*,1.1,-7,nt
O=C(NNC(=S)NC(=O)c1ccccc1[N+](=O)[O-])c1ccccc1[N+](=O)[O-],8,nt,3,2.5*,-8,nt
CCn1c(CNc2ccc(Cl)cc2)nnc1SCc1ccccc1,7,nt,93*,1,99*,nt
Cc1c(N2C(=O)/C(=C\c3cccc4ccccc34)SC2=S)c(=O)n(-c2ccccc2)n1C,-8,nt,54*,1.7,-2,nt
c1ccc2oc(SCc3nc4ccccc4s3)nc2c1,-4,61*,-2,1,15,1
Fc1ccc(-c2noc(C3CCN(Cc4cccnc4)CC3)n2)cc1,6,-4,35*,1,84*,4
